Measured values reported in ChEMBL document CHEMBL4689842, “EUbOPEN Chemogenomics Library wave 1” (2021).

Test system: HEK-293T
Assay: Multiplex assay against HEK293T;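 for Population Tubulin-Different-Phenotype (%): share of the cells with healthy nuclei that show this phenotype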
Format: toxicity, cell-based
Conditions: human
Summary of the method: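 Compound was added to live cells that had been stained at seeding with Hoechst33342, BioTracker Green Microtubule Cytoskeleton Dye, MitoTracker Red and Annexin V Alexa Fluor 680, and imaging followed on a CQ1 microscope at 37°C and 5% CO2. CellPathfinder machine-learning gating divided cells into Hoechst high-intensity objects or normal cells, normal cells into healthy, pyknosed or fragmented nuclei, and pyknosed cells into mitotic or apoptotic. Tubulin, mitochondrial-mass and membrane-permeability phenotypes are per cents of healthy-nucleus cells.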

[1] = 12 h, 1 µM, compound concentration 1 uM, replicate 1
[2] = 12 h, 1 µM, compound concentration 1 uM, replicate 2
[3] = 12 h, 10 µM, compound concentration 10 uM, replicate 1
[4] = 12 h, 10 µM, compound concentration 10 uM, replicate 2
[5] = 24 h, 1 µM, compound concentration 1 uM, replicate 1
[6] = 24 h, 1 µM, compound concentration 1 uM, replicate 2
[7] = 24 h, 10 µM, compound concentration 10 uM, replicate 1
[8] = 24 h, 10 µM, compound concentration 10 uM, replicate 2
[9] = 48 h, 1 µM, compound concentration 1 uM, replicate 1
[10] = 48 h, 1 µM, compound concentration 1 uM, replicate 2
[11] = 48 h, 10 µM, compound concentration 10 uM, replicate 1
[12] = 48 h, 10 µM, compound concentration 10 uM, replicate 2

Cl.Cl.Nc1ncnc2c1c(-c1cccc(OCc3ccccc3)c1)cn2[C@H]1C[C@@H](CN2CCC2)C1
Population Apoptotic (%) [1]: 69% | Population Fragmented Nuclei (%) [1]: 13% | Population Healthy Nuclei (%) [1]: 17% | Population Hoechst High Intensity Objects (%) [1]: 24% | Population Membrane Permeable-Phenotype (%) [1]: 5% | Population Mitochondria Different-Phenotype (%) [1]: 94% | Population Mitotic Cells (%) [1]: 30% | Population Normal (%) [1]: 75% | Population Pyknosed Nuclei (%) [1]: 68% | Population Tubulin-Different-Phenotype (%) [1]: 88% | Total Cell Count [1]: 270 | Population Apoptotic (%) [2]: 56% | Population Fragmented Nuclei (%) [2]: 5% | Population Healthy Nuclei (%) [2]: 23% | Population Hoechst High Intensity Objects (%) [2]: 10% | Population Membrane Permeable-Phenotype (%) [2]: 2% | Population Mitochondria Different-Phenotype (%) [2]: 97% | Population Mitotic Cells (%) [2]: 43% | Population Normal (%) [2]: 89% | Population Pyknosed Nuclei (%) [2]: 71% | Population Tubulin-Different-Phenotype (%) [2]: 97% | Total Cell Count [2]: 199 | Population Fragmented Nuclei (%) [3]: 18% | Population Healthy Nuclei (%) [3]: 12% | Population Hoechst High Intensity Objects (%) [3]: 20% | Population Membrane Permeable-Phenotype (%) [3]: 3% | Population Mitochondria Different-Phenotype (%) [3]: 100% | Population Normal (%) [3]: 79% | Population Pyknosed Nuclei (%) [3]: 69% | Population Tubulin-Different-Phenotype (%) [3]: 84% | Total Cell Count [3]: 264 | Population Apoptotic (%) [4]: 95% | Population Fragmented Nuclei (%) [4]: 21% | Population Healthy Nuclei (%) [4]: 6% | Population Hoechst High Intensity Objects (%) [4]: 23% | Population Membrane Permeable-Phenotype (%) [4]: 9% | Population Mitochondria Different-Phenotype (%) [4]: 81% | Population Mitotic Cells (%) [4]: 4% | Population Normal (%) [4]: 77% | Population Pyknosed Nuclei (%) [4]: 71% | Population Tubulin-Different-Phenotype (%) [4]: 54% | Total Cell Count [4]: 213 | Population Apoptotic (%) [5]: 70% | Population Fragmented Nuclei (%) [5]: 14% | Population Healthy Nuclei (%) [5]: 18% | Population Hoechst High Intensity Objects (%) [5]: 25% | Population Membrane Permeable-Phenotype (%) [5]: 0% | Population Mitochondria Different-Phenotype (%) [5]: 100% | Population Mitotic Cells (%) [5]: 29% | Population Normal (%) [5]: 75% | Population Pyknosed Nuclei (%) [5]: 67% | Total Cell Count [5]: 260 | Population Apoptotic (%) [6]: 67% | Population Fragmented Nuclei (%) [6]: 7% | Population Healthy Nuclei (%) [6]: 43% | Population Hoechst High Intensity Objects (%) [6]: 5% | Population Membrane Permeable-Phenotype (%) [6]: 4% | Population Mitochondria Different-Phenotype (%) [6]: 93% | Population Mitotic Cells (%) [6]: 32% | Population Normal (%) [6]: 94% | Population Pyknosed Nuclei (%) [6]: 49% | Population Tubulin-Different-Phenotype (%) [6]: 91% | Total Cell Count [6]: 213 | Population Apoptotic (%) [7]: 92% | Population Fragmented Nuclei (%) [7]: 17% | Population Healthy Nuclei (%) [7]: 9% | Population Hoechst High Intensity Objects (%) [7]: 22% | Population Membrane Permeable-Phenotype (%) [7]: 0% | Population Mitochondria Different-Phenotype (%) [7]: 100% | Population Mitotic Cells (%) [7]: 7% | Population Normal (%) [7]: 77% | Population Pyknosed Nuclei (%) [7]: 73% | Population Tubulin-Different-Phenotype (%) [7]: 80% | Total Cell Count [7]: 278 | Population Apoptotic (%) [8]: 100% | Population Fragmented Nuclei (%) [8]: 23% | Population Healthy Nuclei (%) [8]: 11% | Population Hoechst High Intensity Objects (%) [8]: 26% | Population Membrane Permeable-Phenotype (%) [8]: 5% | Population Mitochondria Different-Phenotype (%) [8]: 89% | Population Mitotic Cells (%) [8]: 0% | Population Normal (%) [8]: 73% | Population Pyknosed Nuclei (%) [8]: 64% | Population Tubulin-Different-Phenotype (%) [8]: 68% | Total Cell Count [8]: 227 | Population Apoptotic (%) [9]: 74% | Population Fragmented Nuclei (%) [9]: 20% | Population Healthy Nuclei (%) [9]: 21% | Population Hoechst High Intensity Objects (%) [9]: 30% | Population Membrane Permeable-Phenotype (%) [9]: 0% | Population Mitochondria Different-Phenotype (%) [9]: 97% | Population Mitotic Cells (%) [9]: 25% | Population Normal (%) [9]: 70% | Population Pyknosed Nuclei (%) [9]: 57% | Population Tubulin-Different-Phenotype (%) [9]: 78% | Total Cell Count [9]: 250 | Population Apoptotic (%) [10]: 64% | Population Fragmented Nuclei (%) [10]: 6% | Population Healthy Nuclei (%) [10]: 71% | Population Hoechst High Intensity Objects (%) [10]: 11% | Population Membrane Permeable-Phenotype (%) [10]: 1% | Population Mitochondria Different-Phenotype (%) [10]: 87% | Population Mitotic Cells (%) [10]: 35% | Population Normal (%) [10]: 88% | Population Pyknosed Nuclei (%) [10]: 22% | Population Tubulin-Different-Phenotype (%) [10]: 93% | Total Cell Count [10]: 263 | Population Apoptotic (%) [11]: 93% | Population Fragmented Nuclei (%) [11]: 25% | Population Healthy Nuclei (%) [11]: 1% | Population Hoechst High Intensity Objects (%) [11]: 19% | Population Membrane Permeable-Phenotype (%) [11]: 0% | Population Mitochondria Different-Phenotype (%) [11]: 100% | Population Mitotic Cells (%) [11]: 6% | Population Normal (%) [11]: 80% | Population Pyknosed Nuclei (%) [11]: 73% | Population Tubulin-Different-Phenotype (%) [11]: 33% | Total Cell Count [11]: 315 | Population Apoptotic (%) [12]: 98% | Population Fragmented Nuclei (%) [12]: 34% | Population Healthy Nuclei (%) [12]: 17% | Population Hoechst High Intensity Objects (%) [12]: 12% | Population Mitotic Cells (%) [12]: 1% | Population Normal (%) [12]: 87% | Population Pyknosed Nuclei (%) [12]: 48% | Population Tubulin-Different-Phenotype (%) [12]: 88% | Total Cell Count [12]: 234
